What is called AC50 is the concentration giving half of the maximal activity seen.

Experimental findings from PubChem BioAssay AID624290 (Broad Institute, 2012) are described below.

In the assay the test system is SK-MEL-5 TRPM1-promoter luciferase reporter, 24 h. The assay can be described thus: TRPM1 promoter luciferase signal reduction, dose response, MITF inhibitor project, cell-based, SK-MEL-5, dry powder samples, set 2 (AID 624290). A digest of the protocol: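 Assay system – TRPM1 promoter–luciferase reporter stably expressed in SK-MEL-5 melanoma cells · Timing – compound pinned one day after plating, 24 h exposure at 37 °C · Measured by – luciferase luminescence with SteadyGlo reagent, 5 min room-temperature incubation · Measure – luminescence change reflecting TRPM1 promoter activity, decrease as inhibition · Control set – parthenolide positive control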

Several values for one entry are separate records, joined by “and”; a condition that tells them apart may be missing. Identical values can stand only once. Activity calls are given as the source filed them.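 The calls were made as follows: active = compounds dimming the MITF-driven luciferase signal, with fitted AC50 at most twice the top tested dose; inconclusive = flat curves with moderate signal drop, or poor-quality fits; inactive = the rest.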

In the case of `C=CCNC1=C(N2CCOCC2)C(=O)c2ccccc2C1=O`, the concentration at half-maximal activity (AC50) was 2.17 µM.

For `O=C1C(NS(=O)(=O)c2ccc(Br)s2)=C(N2CCOCC2)C(=O)c2ccccc21`, the AC50 is 10.5 µM.

In the case of `O=C(NC1=C(c2ccc(OC(F)(F)F)cc2)C(=O)c2ccccc2C1=O)c1ccc(Br)cc1`, the half-maximal activity concentration (AC50) was 16.3 µM.

As for `O=C(NC1=C(c2ccccc2)C(=O)c2ccccc2C1=O)c1ccccc1`, the concentration at half-maximal activity (AC50) was 3.73 µM.

Regarding `C[C@@H](NC1=C(Nc2ccccc2)C(=O)c2ccccc2C1=O)c1ccccc1`, the AC50 was 6.71 µM.

As to `O=C1C(NS(=O)(=O)c2cccs2)=C(N2CCOCC2)C(=O)c2ccccc21`, the AC50 was 10.2 µM.

Take `NC1=C(c2ccc(OC(F)(F)F)cc2)C(=O)c2ccccc2C1=O`: the AC50 is 20.9 µM.

In the case of `O=C1C(NS(=O)(=O)c2ccccc2)=C(N2CCCCC2)C(=O)c2ccccc21`, the concentration at half-maximal activity (AC50) is 21.5 µM.

Regarding `COc1ccc(C(=O)NC2=C(c3ccccc3)C(=O)c3ccccc3C2=O)cc1`, the AC50 was 4.99 µM.

Turning to `C=CCNC1=C(NS(=O)(=O)c2ccc(Br)cc2)C(=O)c2ccccc2C1=O`, the AC50 is 6.19 µM.

As for `CCN1CCN(C2=C(NS(=O)(=O)c3cccs3)C(=O)c3ccccc3C2=O)CC1`, the AC50 was 2.8 µM.

On to `O=C(NC1=C(N2CCOCC2)C(=O)c2ccccc2C1=O)c1ccc(Br)cc1`, for which the AC50 was 4.96 µM.

In the case of `CC(=O)N(C)C1=C(N2CCN(C)CC2)C(=O)c2ccccc2C1=O`, the AC50 is 0.432 µM.

Consider `C=CCNC1=C(Cl)C(=O)c2ccccc2C1=O`, for which the AC50 is 2.22 µM and 1.94 µM.

Take `COC1=C(NS(=O)(=O)c2ccccc2)C(=O)c2ccccc2C1=O`: the AC50 was 4.56 µM.

As to `COc1ccc(C2=C(NC(C)=O)C(=O)c3ccccc3C2=O)cc1`, the half-maximal activity concentration (AC50) was 4.13 µM.

Take `O=C(NC1=C(c2ccc(Oc3ccccc3)cc2)C(=O)c2ccccc2C1=O)c1ccccc1`: the AC50 was > 70 µM (inactive).

With `O=C(NC1=C(N2CCN(c3ccccc3)CC2)C(=O)c2ccccc2C1=O)c1ccccc1`, the AC50 is 17.1 µM.

For the molecule `CC1CCN(CC(CS(=O)(=O)c2ccc([N+](=O)[O-])cc2)N2CCC(C)CC2)CC1` (stereo unspecified), the half-maximal activity concentration (AC50) is 3.87 µM.

`C=CCNC1=C(N2CCSCC2)C(=O)c2ccccc2C1=O`: the concentration at half-maximal activity (AC50) is 5.12 µM.

On to `CN1CCN(C2=C(NS(=O)(=O)c3ccc(Br)s3)C(=O)c3ccccc3C2=O)CC1`, for which the concentration at half-maximal activity (AC50) is 2.53 µM.

In the case of `CCN(CC)CCNC1=C(Nc2ccccc2)C(=O)c2ccccc2C1=O`, the AC50 is 1.66 µM.

Turning to `O=C1C(Nc2ccccc2)=C(N2CCCCC2)C(=O)c2ccccc21`, the AC50 was 9.81 µM.

Take `COc1ccc(S(=O)(=O)N(C(C)=O)c2ccc(OC(C)=O)c3ccccc23)cc1[N+](=O)[O-]`: the AC50 is 6.36 µM.

Take `O=C1C(NS(=O)(=O)c2ccccc2)=C(N2CCOCC2)C(=O)c2ccccc21`: the half-maximal activity concentration (AC50) is 10.5 µM.

With `O=C(NC1=C(c2ccccc2)C(=O)c2ccccc2C1=O)c1ccco1`, the AC50 was 6.33 µM.

`Cc1ccc(C(=O)NC2=C(c3ccccc3)C(=O)c3ccccc3C2=O)o1`: the AC50 was 4.25 µM.

For `NC1=C(c2ccccc2)C(=O)c2ccccc2C1=O`, the concentration at half-maximal activity (AC50) was 5.86 µM.

Take `O=C(NC1=C(c2ccccc2)C(=O)c2ccccc2C1=O)c1ccc(Br)cc1`: the concentration at half-maximal activity (AC50) is 9.43 µM.

As to `COc1ccc(C(=O)NC2=C(c3ccc(OC)cc3)C(=O)c3ccccc3C2=O)cc1`, the concentration at half-maximal activity (AC50) was 5.86 µM.

In the case of `COc1ccc(C2=C(NC(=O)c3cccc(OC)c3)C(=O)c3ccccc3C2=O)cc1`, the AC50 is 7.97 µM.

Take `CCN1CCN(C2=C(Nc3ccccc3)C(=O)c3ccccc3C2=O)CC1`: the AC50 was 2.34 µM.

On to `O=C(NC1=C(c2ccc(OC(F)(F)F)cc2)C(=O)c2ccccc2C1=O)c1ccccc1F`, for which the AC50 is 12 µM.

In the case of `O=C(NC1=C(N2CCCCC2)C(=O)c2ccccc2C1=O)c1ccccc1`, the AC50 was > 32 µM (inactive).

On to `CC(=O)NC1=C(c2ccccc2)C(=O)c2ccccc2C1=O`, for which the concentration at half-maximal activity (AC50) is 4.94 µM.

As for `O=C1C(NS(=O)(=O)c2ccc(Br)cc2)=C(N2CCSCC2)C(=O)c2ccccc21`, the AC50 is 13.9 µM.

For `O=C1C(NCCCN2CCOCC2)=C(Nc2ccccc2)C(=O)c2ccccc21`, the AC50 is 7.78 µM.

As for `O=C1C(NS(=O)(=O)c2ccc(Br)cc2)=C(N2CCN(c3ccccc3)CC2)C(=O)c2ccccc21`, the AC50 was 21.3 µM.

For `C=CCNC1=C(NC(=O)c2ccccc2)C(=O)c2ccccc2C1=O`, the AC50 is 17.5 µM.

Regarding `CN1CCN(C2=C(NS(=O)(=O)c3ccc(Br)cc3)C(=O)c3ccccc3C2=O)CC1`, the AC50 is 1.59 µM.

Regarding `C=C1C(=O)OC2C1CC/C(C)=C\CCC1(C)OC21` (stereo unspecified), the AC50 was 5.01 µM.

Consider `CCN(CC)CCCNC1=C(Nc2ccccc2)C(=O)c2ccccc2C1=O`, for which the AC50 was 2.01 µM.

For `O=C1C(NS(=O)(=O)c2cccs2)=C(N2CCCCC2)C(=O)c2ccccc21`, the AC50 was 21.3 µM.

With `CC(=O)N(C)C1=C(N2CCCCC2)C(=O)c2ccccc2C1=O`, the AC50 is 0.576 µM.

`C=CCNC1=C(NCC=C)C(=O)c2ccccc2C1=O`: the AC50 is > 70 µM (inactive).

Regarding `CC(=O)NC1=C(c2ccc(Cl)cc2)C(=O)c2ccccc2C1=O`, the concentration at half-maximal activity (AC50) is 4.56 µM.

Regarding `Cc1ccc(C(=O)NC2=C(c3ccc(OC(F)(F)F)cc3)C(=O)c3ccccc3C2=O)o1`, the AC50 was 12.4 µM.

On to `CC(=O)NC1=C(c2ccc(Oc3ccccc3)cc2)C(=O)c2ccccc2C1=O`, for which the AC50 was 17 µM.

For `COc1cccc(C2=C(NC(=O)c3ccccc3)C(=O)c3ccccc3C2=O)c1`, the concentration at half-maximal activity (AC50) is 13.4 µM.

Take `CC(=O)NC1=C(c2cccc(Cl)c2)C(=O)c2ccccc2C1=O`: the concentration at half-maximal activity (AC50) is 2.31 µM.

As to `CN1CCN(C2=C(NS(=O)(=O)c3ccccc3)C(=O)c3ccccc3C2=O)CC1`, the AC50 is 0.984 µM.

`CN1CCN(C2=C(Nc3ccccc3)C(=O)c3ccccc3C2=O)CC1`: the AC50 is 4.21 µM.

Consider `O=C(NC1=C(N2CCSCC2)C(=O)c2ccccc2C1=O)c1ccccc1`, for which the AC50 was 3.07 µM.

Turning to `O=C1C(NS(=O)(=O)c2ccc(Br)cc2)=C(c2ccc(OC(F)(F)F)cc2)C(=O)c2ccccc21`, the concentration at half-maximal activity (AC50) was 10.4 µM.

Regarding `O=C1C(NS(=O)(=O)c2ccc(Br)cc2)=C(N2CCOCC2)C(=O)c2ccccc21`, the half-maximal activity concentration (AC50) was 6.22 µM.

As for `O=C1C(NS(=O)(=O)c2ccc(Br)cc2)=C(N2CCCCC2)C(=O)c2ccccc21`, the AC50 is 10.5 µM.

As for `CN1CCN(C2=C(NC(=O)c3ccccc3)C(=O)c3ccccc3C2=O)CC1`, the AC50 is 0.524 µM.

As for `NC1=C(NC(=O)c2ccccc2)C(=O)c2ccccc2C1=O`, the half-maximal activity concentration (AC50) was 3.65 µM.

As to `CN1CCN(C2=C(NC(=O)c3ccc(Br)cc3)C(=O)c3ccccc3C2=O)CC1`, the concentration at half-maximal activity (AC50) is 0.685 µM.

Turning to `O=C(NC1=C(c2ccc(OC(F)(F)F)cc2)C(=O)c2ccccc2C1=O)c1ccco1`, the concentration at half-maximal activity (AC50) was 14.8 µM.

Take `C=CCNC1=C(NCCCN2CCOCC2)C(=O)c2ccccc2C1=O`: the AC50 is 10.5 µM.

In the case of `COc1ccc(C2=C(NC(=O)c3ccc4ccccc4c3)C(=O)c3ccccc3C2=O)cc1`, the AC50 is > 70 µM (inactive).

For the molecule `O=C(NC1=C(N2CCOCC2)C(=O)c2ccccc2C1=O)c1ccccc1`, the half-maximal activity concentration (AC50) was 5.21 µM.

As to `O=C1C(NS(=O)(=O)c2ccc(Br)s2)=C(N2CCSCC2)C(=O)c2ccccc21`, the half-maximal activity concentration (AC50) is 12.1 µM.

For the molecule `C=CCNC1=C(NCCN(CC)CC)C(=O)c2ccccc2C1=O`, the half-maximal activity concentration (AC50) was 1.88 µM.

With `CCN1CCN(C2=C(NC(=O)c3ccccc3)C(=O)c3ccccc3C2=O)CC1`, the concentration at half-maximal activity (AC50) was 0.714 µM.

For `C=CCNC1=C(NCCCN(CC)CC)C(=O)c2ccccc2C1=O`, the AC50 was 2.17 µM.

`O=C1C(NS(=O)(=O)c2ccc(Br)s2)=C(N2CCCCC2)C(=O)c2ccccc21`: the concentration at half-maximal activity (AC50) is 16.6 µM.

For `C=CCNC1=C(NS(=O)(=O)c2cccs2)C(=O)c2ccccc2C1=O`, the AC50 was 16 µM.

As for `CCN1CCN(C2=C(NS(=O)(=O)c3ccc(Br)s3)C(=O)c3ccccc3C2=O)CC1`, the AC50 is 2.97 µM.

Turning to `C=CCNC1=C(N2CCN(C)CC2)C(=O)c2ccccc2C1=O`, the AC50 was 4.58 µM.

On to `CC(=O)N(C)C1=C(N2CCOCC2)C(=O)c2ccccc2C1=O`, for which the AC50 was 2.04 µM.

As to `C=CCNC1=C(N2CCCCC2)C(=O)c2ccccc2C1=O`, the half-maximal activity concentration (AC50) is 0.614 µM.

As for `CCN1CCN(C2=C(NS(=O)(=O)c3ccc(Br)cc3)C(=O)c3ccccc3C2=O)CC1`, the half-maximal activity concentration (AC50) was 4.27 µM.

For `O=C1C(Nc2ccccc2)=C(N2CCOCC2)C(=O)c2ccccc21`, the AC50 is 7.25 µM and 6.91 µM.

Consider `CCN1c2ccccc2NC2N=C(OC)C(c3ccccc3)C21` (stereo unspecified), for which the half-maximal activity concentration (AC50) was 2.44 µM.

With `O=C(NC1=C(N2CCSCC2)C(=O)c2ccccc2C1=O)c1ccc(Br)cc1`, the AC50 is 6.2 µM.

Consider `O=C(CNc1cccc2ccccc12)N/N=C/c1ccc([N+](=O)[O-])o1`, for which the AC50 is 1.52 µM.

On to `COc1ccc(C2=C(NC(=O)c3ccccc3Cl)C(=O)c3ccccc3C2=O)cc1`, for which the half-maximal activity concentration (AC50) was 4.92 µM.

For `COc1ccc(C2=C(NC(=O)c3ccc(OC)cc3-c3cccc(OC)c3)C(=O)c3ccccc3C2=O)cc1`, the AC50 is > 70 µM (inactive).

For `COc1ccc(C2=C(NC(=O)c3ccc(Cl)cc3)C(=O)c3ccccc3C2=O)cc1`, the AC50 was 12.2 µM.

Regarding `CCN1CCN(C2=C(N(C)C(C)=O)C(=O)c3ccccc3C2=O)CC1`, the half-maximal activity concentration (AC50) is 0.561 µM.

As for `CN1CCN(C2=C(NS(=O)(=O)c3cccs3)C(=O)c3ccccc3C2=O)CC1`, the half-maximal activity concentration (AC50) was 1.94 µM.

With `O=C1C(Nc2ccccc2)=C(NS(=O)(=O)c2ccccc2[N+](=O)[O-])C(=O)c2ccccc21`, the AC50 is 17.9 µM.

Consider `C=CCNC1=C(N2CCN(CC)CC2)C(=O)c2ccccc2C1=O`, for which the half-maximal activity concentration (AC50) is 4.69 µM.

On to `C=CCNC1=C(Nc2ccccc2)C(=O)c2ccccc2C1=O`, for which the AC50 was 8.22 µM.

In the case of `CCN(CC)CCCCNC1=C(Nc2ccccc2)C(=O)c2ccccc2C1=O`, the AC50 is 5.75 µM.

`O=C1C(NS(=O)(=O)c2ccc(Br)cc2)=C(c2ccccc2)C(=O)c2ccccc21`: the half-maximal activity concentration (AC50) is 18.5 µM.

`O=C(NC1=C(Cl)C(=O)c2ccccc2C1=O)c1ccccc1`: the concentration at half-maximal activity (AC50) is 0.806 µM.

As to `CCN(CC)CCCNC1=C(N(C)C(C)=O)C(=O)c2ccccc2C1=O`, the half-maximal activity concentration (AC50) is 0.823 µM.

With `O=C1C(Nc2ccccc2)=C(N2CCSCC2)C(=O)c2ccccc21`, the AC50 was 11.9 µM.
